# In PMC2757082 (Biopolymers, 2009):
# Several values for one entry are separate records, joined by “and”; a condition that tells them apart may be missing. Identical values can stand only once. Like-named read-outs stand apart in the source and are kept apart here.
# Key:
# Assay type in all cases: biochemical
# [1] = target: T1, F1Fo-ATPase in bovine SMPs (Bos taurus, UniProt P00829); experiment: Bovine SMP ATP synthesis steady-state kinetic assay; settings: for Ki: Bovine, ±SE
# Summary of the method: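 ATP synthesis by bovine heart SMPs was read by coupling ATP production to NADP⁺ reduction at varied ADP (1.875–1200 μM). SMPs were preincubated 5 min with aurovertin (1% DMSO final) or DMSO control before substrate or coupling reagents. Apparent parameters came from Michaelis-Menten fits at each inhibitor level, with secondary plots fit by eqs 2–4. 3D fits of velocity against MgADP and inhibitor used eq 6 (mixed inhibition model).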
# [2] = target: F1Fo-ATPase from E. coli in liposomes (Escherichia coli, UniProt P0ABB4)
# Chain of F1Fo-ATPase from E. coli in liposomes (P0ABB4 2-460 limits assumed): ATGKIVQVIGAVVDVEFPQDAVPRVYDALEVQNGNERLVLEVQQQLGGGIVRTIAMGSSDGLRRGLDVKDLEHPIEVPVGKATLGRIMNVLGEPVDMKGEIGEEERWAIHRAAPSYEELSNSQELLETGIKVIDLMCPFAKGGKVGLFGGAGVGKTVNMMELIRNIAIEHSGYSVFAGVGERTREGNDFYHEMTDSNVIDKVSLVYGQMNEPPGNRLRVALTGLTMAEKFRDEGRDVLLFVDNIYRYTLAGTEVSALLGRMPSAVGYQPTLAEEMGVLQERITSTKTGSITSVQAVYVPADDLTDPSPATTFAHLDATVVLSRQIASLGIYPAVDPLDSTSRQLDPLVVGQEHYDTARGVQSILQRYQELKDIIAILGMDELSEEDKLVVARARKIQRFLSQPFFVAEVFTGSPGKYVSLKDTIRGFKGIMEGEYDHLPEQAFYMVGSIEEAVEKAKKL
# [3] = target: T1, F1Fo-ATPase in bovine SMPs; experiment: Bovine SMP ATP hydrolysis steady-state kinetic assay; settings: for Vmax2 (maximal catalytic rate of ESI complex) / Ki: Bovine, ±SE
# [4] = target: E. coli membrane F1Fo-ATPase (Escherichia coli, UniProt P0ABB4); experiment: E. coli everted membrane ATP hydrolysis steady-state kinetic assay
# Summary of the method: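 Everted membrane vesicles came from E. coli strain LE392 and were used at 33 μg mL⁻¹, with 5 mM KCN to block chemiosmotic phosphorylation. ATP hydrolysis was read by the NADH-coupled assay, with aurovertin at 1% DMSO final. Michaelis-Menten fits of initial velocity gave apparent kinetic parameters at each inhibitor concentration. Secondary plots were fit with eqs 2–4, assuming residual catalytic activity at saturating inhibitor.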
# [5] = bovine, synthesis vs hydrolysis
# [6] = HMM-based FRET level assignment, presence of aurovertin
# [7] = aurovertin and ATP, Gaussian fit
structure (smiles),measurement,setting,value
"CC[C@H]1O[C@]2(C)[C@H](OC(C)=O)[C@@]1(C)O[C@@H](/C=C/C=C/C=C/c1oc(=O)cc(OC)c1C)[C@@H]2O [aurovertin, Aurovertin B]",enzyme activity at saturating substrate and inhibitor concentrations,[1]; ATP synthesis,inactive
same,increase in the value of the apparent Km,"[1]; ATP synthesis, bovine SMPs",> 2 fold
same,mechanism of inhibition of ATP synthesis,[1]; bovine SMPs,mixed inhibitor
same,decrease of Ki(E) during ATP synthesis versus hydrolysis,[1]; [5],60 fold
same,decrease of Ki(ES) during ATP synthesis versus hydrolysis,[1]; [5],5 fold
same,Ki,"[1]; read-out: Ki(E), ATP synthesis, 3D fit eq 6, n(E)=1, n(ES)=1",13 ± 4 nM
same,Ki,"[1]; read-out: Ki(E), ATP synthesis, 3D fit eq 6, n(E)=2, n(ES)=1",16 ± 2 nM
same,Ki,"[1]; read-out: Ki(ES), ATP synthesis, 3D fit eq 6, n(E)=1, n(ES)=1",22 ± 3 nM
same,Ki,"[1]; read-out: Ki(ES), ATP synthesis, 3D fit eq 6, n(E)=2, n(ES)=1",25 ± 4 nM
same,remaining activity (turnover ratio in presence and absence of aurovertin),"[2]; 20 μM drug, 1 mM ATP",about 60%
same,dwell time decay component τ,[2]; [6],28 ± 11 ms
same,dwell time rise time τ,[2]; [6],16 ± 8 ms
same,"proximity factor P maximum, H level",[2]; [7],0.75
same,"proximity factor P maximum, L level",[2]; [7],0.31
same,"proximity factor P maximum, M level",[2]; [7],0.51
same,fraction of F1Fo-ATPases showing stepwise changing FRET levels,"[2]; saturating (20 μM) aurovertin, of 3685 marked photon bursts",10.4%
same,increase of the value of Vmax/Km,"[3]; ATP hydrolysis, saturating aurovertin concentrations",50%
same,Vmax2 (maximal catalytic rate of ESI complex),"[3]; ATP hydrolysis, 3D fit eq 5, n(E)=1, n(ES)=1",0.23 ± 0.01 µmol/min/mg
same,Vmax2 (maximal catalytic rate of ESI complex),"[3]; ATP hydrolysis, 3D fit eq 5, n(E)=2, n(ES)=1",0.22 ± 0.01 µmol/min/mg
same,mechanism of inhibition of ATP hydrolysis,[3]; bovine SMPs,mixed mechanism of inhibition
same,Ki,"[3]; read-out: Ki(E), ATP hydrolysis, 3D fit eq 5, n(E)=1, n(ES)=1",820 ± 250 nM
same,Ki,"[3]; read-out: Ki(E), ATP hydrolysis, 3D fit eq 5, n(E)=2, n(ES)=1",960 ± 250 nM
same,Ki,"[3]; read-out: Ki(ES), ATP hydrolysis, 3D fit eq 5, n(E)=1, n(ES)=1",119 ± 17 nM
same,Ki,"[3]; read-out: Ki(ES), ATP hydrolysis, 3D fit eq 5, n(E)=2, n(ES)=1",120 ± 17 nM
same,decrease of the value of Vmax for catalysis of ATP hydrolysis,"[3]; saturating aurovertin, fit eq 2-4, n=1",~ 2.5 fold
same,Vmax2 (maximal catalytic rate of ESI complex),"[4]; E. coli, 3D fit eq 5, n(E)=2, n(ES)=1, ±SE",0.06 ± 0.01 µmol/min/mg
same,residual activity at saturating aurovertin,"[4]; everted E. coli membranes, eq 5 fit",~ 20% and 20%
same,Ki,"[4]; read-out: Ki(E), E. coli, 3D fit eq 5, n(E)=2, n(ES)=1, ±SE",430 ± 70 nM
same,Ki,"[4]; read-out: Ki(ES), E. coli, 3D fit eq 5, n(E)=2, n(ES)=1, ±SE",150 ± 20 nM
